Assay results published in ChEMBL document CHEMBL1148376, “Synthesis, monoamine transporter binding properties, and behavioral pharmacology of a series of 3beta-(substituted phenyl)-2beta-(3'-substituted isoxazol-5-yl)tropanes” (J Med Chem, 2004).

Key:
[1] = target: Sodium-dependent dopamine transporter (Rattus norvegicus, UniProt P23977); assay: Inhibitory concentration required to inhibit dopamine transporter DAT was determined by using [3H]WIN-35428 radioligand
In short: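 Competition binding at the DAT with 0.5 nM [3H]WIN35,428 (final concentration). Other procedures follow earlier published methods.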

[2] = test system: Mus musculus; assay: Percent change in locomotor activity in mice at 3 mg/kg i.p. in 1 h.; format: functional; conditions: route intraperitoneal
In short: (§1)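 Mice habituated 1/2 h to photocell activity chambers, then injected ip with compound homogenized in 0.5% methyl cellulose (10 mL/kg); vehicle controls; N = 5 or 6 per dose. Photobeam interruptions recorded in 10-min bins for 4 h, grouped into 1-h bins; one-way ANOVA with Newman-Keuls post hoc test (p < 0.05).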

[3] = test system: Mus musculus; assay: Percent change in locomotor activity in mice at 3 mg/kg i.p. in 2 h.; format: functional; conditions: route intraperitoneal; in short: as §1
[4] = test system: Mus musculus; assay: Percent change in locomotor activity in mice at 3 mg/kg i.p. in 3 h.; format: functional; conditions: route intraperitoneal; in short: as §1
[5] = test system: Mus musculus; assay: Percent change in locomotor activity in mice at 3 mg/kg i.p. in 4 h.; format: functional; conditions: route intraperitoneal; in short: as §1
[6] = test system: Mus musculus; assay: Percent change from vehicle in locomotor activity in mice at 0.3 mg/kg (ip) in 1 h; format: functional
[7] = test system: Mus musculus; assay: Percent change from vehicle in locomotor activity in mice at 0.3 mg/kg (ip) in 2 h; format: functional
[8] = test system: Mus musculus; assay: Percent change from vehicle in locomotor activity in mice at 0.3 mg/kg (ip) in 3 h; format: functional
[9] = test system: Mus musculus; assay: Percent change from vehicle in locomotor activity in mice at 0.3 mg/kg (ip) in 4 h; format: functional
[10] = test system: Mus musculus; assay: Percent change in locomotor activity in mice at 1 mg/kg i.p. in 1 h.; format: functional; conditions: route intraperitoneal
[11] = test system: Mus musculus; assay: Percent change in locomotor activity in mice at 1 mg/kg i.p. in 2 h.; format: functional; conditions: route intraperitoneal; in short: as §1
[12] = test system: Mus musculus; assay: Percent change locomotor activity in mice at 1 mg/kg i.p. in 3 h.; format: functional; conditions: route intraperitoneal; in short: as §1
[13] = test system: Mus musculus; assay: Percent change in locomotor activity in mice at 1 mg/kg i.p. in 4 h.; format: functional; conditions: route intraperitoneal; in short: as §1
[14] = species on record: Mus musculus; assay: Effective dose for locomotor activity in mice in the peak hour.; format: functional
[15] = species on record: Mus musculus; assay: Hour 1 ratio to cocaine was determined for locomotor activity in mice; format: functional
[16] = target: T1, Norepinephrine transporter (Rattus norvegicus, UniProt Q9WTR4); assay: Binding affinity towards norepinephrine transporter was determined using [3H]nisoxetine radioligand.
In short: (§2)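 Competition binding at the NET with 0.5 nM [3H]nisoxetine (final concentration). Other procedures follow earlier published methods.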

[17] = target: T1, Norepinephrine transporter; assay: Inhibition of norepinephrine transporter (NET) determined using [3H]nisoxetine radioligand.; in short: as §2
[18] = test system: Rattus norvegicus; assay: Drug discrimination effect of compound in rats, expressed as percent of rats choosing the cocaine lever at dose 0.1 mg/kg (ip); format: functional
[19] = test system: Rattus norvegicus; assay: Drug discrimination effect of compound in rats, expressed as percent of rats choosing the cocaine lever at dose 0.17 mg/kg (ip); format: functional
[20] = test system: Rattus norvegicus; assay: Drug discrimination effect of compound in rats, expressed as percent of rats choosing the cocaine lever at dose 0.3 mg/kg (ip); format: functional
[21] = test system: Rattus norvegicus; assay: Effective dose for drug discrimination effect in rat (ip); format: functional
In short: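 Cocaine-trained rat drug discrimination, FR10, 10-min sessions. Compound in 0.5% methyl cellulose given ip 15 min before session, usually to 7-8 rats per dose. Doses were raised from ≤20% to ≥80% cocaine-lever choice, capped at 30 mg/kg, >50% loss of pressing, or side effects.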

[22] = target: T2, Sodium-dependent serotonin transporter (Rattus norvegicus, UniProt P31652); assay: Binding affinity towards serotonin transporter 5-HTT was determined using [3H]paroxetine radioligand.
In short: (§3)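 Competition binding at the 5-HTT with 0.2 nM [3H]paroxetine (final concentration). Other procedures follow earlier published methods.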

[23] = test system: Rattus norvegicus; assay: Drug discrimination effect of compound in rats, expressed as percent of rats choosing the cocaine lever at dose 1 mg/kg (ip); format: functional
[24] = target: T2, Sodium-dependent serotonin transporter; assay: Inhibitory concentration required to inhibit serotonin transporter 5-HTT was determined by using [3H]paroxetine radioligand; in short: as §3
[25] = test system: Rattus norvegicus; assay: Drug discrimination effect of compound in rats, expressed as percent of rats choosing the cocaine lever at dose 0.56 mg/kg (ip); format: functional
[26] = test system: Rattus norvegicus; assay: Drug discrimination effect of compound in rats, expressed as percent of rats choosing the cocaine lever at dose 1.7 mg/kg (ip); format: functional
[27] = test system: Rattus norvegicus; assay: Drug discrimination effect of compound in rats, expressed as percent of rats choosing the cocaine lever at dose 3 mg/kg (ip); format: functional
[28] = test system: Mus musculus; assay: Percent change from vehicle in locomotor activity in mice at 10 mg/kg (ip) in 1 h; format: functional
[29] = test system: Mus musculus; assay: Percent change from vehicle in locomotor activity in mice at 10 mg/kg (ip) in 2 h; format: functional
[30] = test system: Mus musculus; assay: Percent change from vehicle in locomotor activity in mice at 10 mg/kg (ip) in 3 h; format: functional
[31] = test system: Mus musculus; assay: Percent change from vehicle in locomotor activity in mice at 10 mg/kg (ip) in 4 h; format: functional
[32] = test system: Rattus norvegicus; assay: Drug discrimination effect of compound in rats, expressed as percent of rats choosing the cocaine lever at dose 10 mg/kg (ip); format: functional
[33] = test system: Rattus norvegicus; assay: Drug discrimination effect of compound in rats, expressed as percent of rats choosing the cocaine lever at dose 5.6 mg/kg (ip); format: functional

Sequence of Sodium-dependent dopamine transporter (P23977 whole entry): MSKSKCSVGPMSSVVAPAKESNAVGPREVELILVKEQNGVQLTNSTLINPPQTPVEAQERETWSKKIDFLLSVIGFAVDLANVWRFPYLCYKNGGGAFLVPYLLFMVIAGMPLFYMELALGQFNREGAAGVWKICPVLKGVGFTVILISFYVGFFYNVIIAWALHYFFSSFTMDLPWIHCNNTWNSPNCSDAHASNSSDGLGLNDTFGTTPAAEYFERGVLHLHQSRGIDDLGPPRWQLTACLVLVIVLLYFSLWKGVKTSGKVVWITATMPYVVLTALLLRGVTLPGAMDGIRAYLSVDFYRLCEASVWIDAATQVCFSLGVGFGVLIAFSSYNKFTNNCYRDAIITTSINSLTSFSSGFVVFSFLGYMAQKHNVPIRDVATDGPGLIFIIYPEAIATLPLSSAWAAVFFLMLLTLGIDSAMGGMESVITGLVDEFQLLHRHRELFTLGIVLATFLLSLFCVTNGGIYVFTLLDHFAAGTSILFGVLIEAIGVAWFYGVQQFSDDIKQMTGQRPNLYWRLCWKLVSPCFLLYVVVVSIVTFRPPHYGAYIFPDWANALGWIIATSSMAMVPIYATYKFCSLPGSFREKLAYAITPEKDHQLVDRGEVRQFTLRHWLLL
T1 sequence (Q9WTR4 whole entry): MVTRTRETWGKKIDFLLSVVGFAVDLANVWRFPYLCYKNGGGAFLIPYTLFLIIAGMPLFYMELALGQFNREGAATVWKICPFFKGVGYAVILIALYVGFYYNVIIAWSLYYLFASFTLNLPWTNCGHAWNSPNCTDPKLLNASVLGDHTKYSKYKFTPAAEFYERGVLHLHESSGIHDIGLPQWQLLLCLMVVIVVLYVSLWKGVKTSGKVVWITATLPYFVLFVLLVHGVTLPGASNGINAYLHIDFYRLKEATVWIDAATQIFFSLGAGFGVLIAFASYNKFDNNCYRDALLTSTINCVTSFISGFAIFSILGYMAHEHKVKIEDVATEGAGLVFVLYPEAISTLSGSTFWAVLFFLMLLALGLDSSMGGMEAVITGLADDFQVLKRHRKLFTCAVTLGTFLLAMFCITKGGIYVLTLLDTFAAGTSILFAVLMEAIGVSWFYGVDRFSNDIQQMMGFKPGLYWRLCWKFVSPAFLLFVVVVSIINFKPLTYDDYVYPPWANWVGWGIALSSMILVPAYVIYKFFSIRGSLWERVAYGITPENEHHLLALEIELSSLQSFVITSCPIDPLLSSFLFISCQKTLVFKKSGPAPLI
T2 sequence (P31652 whole entry): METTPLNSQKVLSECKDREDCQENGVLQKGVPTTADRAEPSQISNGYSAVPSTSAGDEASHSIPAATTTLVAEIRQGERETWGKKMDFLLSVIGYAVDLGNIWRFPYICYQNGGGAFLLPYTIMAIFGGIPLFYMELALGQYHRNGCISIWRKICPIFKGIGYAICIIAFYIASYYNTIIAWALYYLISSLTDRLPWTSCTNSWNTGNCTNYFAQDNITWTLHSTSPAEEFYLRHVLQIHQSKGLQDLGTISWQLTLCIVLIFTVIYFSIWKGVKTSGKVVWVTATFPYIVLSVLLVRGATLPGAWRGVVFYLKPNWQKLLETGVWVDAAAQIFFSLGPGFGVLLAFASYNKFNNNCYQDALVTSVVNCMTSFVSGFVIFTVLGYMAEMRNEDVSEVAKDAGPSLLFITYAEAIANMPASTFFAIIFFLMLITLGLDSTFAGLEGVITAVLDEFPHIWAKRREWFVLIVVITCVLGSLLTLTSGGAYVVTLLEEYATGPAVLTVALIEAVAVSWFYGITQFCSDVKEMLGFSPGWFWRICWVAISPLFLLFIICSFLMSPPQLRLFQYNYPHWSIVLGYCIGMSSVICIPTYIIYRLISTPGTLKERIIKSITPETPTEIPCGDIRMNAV

SMILES | IC50 [1] [nM] | Change [2] [%] | Change [3] [%] | Change [4] [%] | Change [5] [%] | Change [6] [%] | Change [7] [%] | Change [8] [%] | Change [9] [%] | Change [10] [%] | Change [11] [%] | Change [12] [%] | Change [13] [%] | ED50 [14] [mg/kg] | Ratio [15] | Ki [16] [nM] | IC50 [17] [nM] | ED50 [21] [mg/kg] | Ki [22] [nM] | Drug discrimination effect [23] [%] | further results
Cc1ccc(C2CC3CCC(C2c2cc(C)no2)N3C)cc1 (stereo not drawn) | 0.93 | 478 | 552 | 986 | 221 | 140 | 156 | 75 | 48 | 341 | 413 | 392 | 78 | 1.1 | 1.1 | 153 | 254 | 0.28 | 348 | – | Drug discrimination effect [18]: 13%; Drug discrimination effect [19]: 0%; Drug discrimination effect [20]: 83%
CN1C2CCC1C(c1ccno1)C(c1ccc(Cl)cc1)C2 (stereo not drawn) | 0.77 | 486 | 137 | -40 | -71 | 57 | 86 | 70 | -20 | 186 | 284 | 345 | 182 | 1.2 | 1.1 | 52 | 87 | 0.41 | 8.2 | 100 | Drug discrimination effect [18]: 13%; Drug discrimination effect [19]: 29%; Drug discrimination effect [20]: 63%; IC50 [24]: 91 nM; Drug discrimination effect [25]: 25%
CC(C)c1cc(C2C(c3ccc(Cl)cc3)CC3CCC2N3C)on1 (stereo not drawn) | 1.19 | 876 | 995 | 680 | 1745 | 34 | 41 | -21 | -39 | 370 | 632 | 188 | -2 | 0.8 | 1.9 | 575 | 954 | – | 211 | 13 | Drug discrimination effect [26]: 25%; Drug discrimination effect [27]: 63%; IC50 [24]: 2320 nM
CCc1cc(C2C(c3ccc(C)cc3)CC3CCC2N3C)on1 (stereo not drawn) | 1.62 | 613 | 893 | 725 | 81 | 34 | 99 | 173 | -72 | 449 | 489 | 222 | 48 | 0.9 | 1.4 | 180 | 299 | 0.82 | 582 | 75 | Drug discrimination effect [20]: 0%; Drug discrimination effect [26]: 100%; IC50 [24]: 6400 nM; Drug discrimination effect [25]: 14%
Cc1ccc(C2CC3CCC(C2c2ccno2)N3C)cc1 (stereo not drawn) | 1.37 | 698 | 666 | 571 | 125 | -13 | -12 | 136 | -28 | 319 | 214 | 48 | -32 | 1 | – | – | – | 0.19 | 38 | 100 | Drug discrimination effect [18]: 0%; Drug discrimination effect [19]: 43%; Drug discrimination effect [20]: 83%; IC50 [24]: 414 nM
CN1C2CCC1C(c1cc(C(C)(C)C)no1)C(c1ccc(Cl)cc1)C2 (stereo not drawn) | 7.31 | 112 | 204 | 206 | -29 | – | – | – | – | 41 | 103 | 135 | 33 | 4 | 0.9 | 3810 | 6320 | 3.04 | 3350 | 0 | Change [28]: 388%; Change [29]: 769%; Change [30]: 1272%; Change [31]: 229%; Drug discrimination effect [32]: 83%; Drug discrimination effect [27]: 50%; Drug discrimination effect [33]: 88%; IC50 [24]: 36800 nM
